Bioassay records deposited in PubChem by several laboratories.
Shown are actives, neighbours in structure and some others; about 2.9% of the full set was active somewhere.
NRP1-CendR mod: alters CendR peptide binding to human NRP-1 | O14786 | FAM-RPARPAR peptide binding to NRP-1, fluorescence polarization | inhibition, % at 25 µM | 0.85% of 360,000 active;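 active = inhibition or corrected inhibition above about 18%, plus a signal ratio from 0.5 to 1.5, limit read from the data, passing the limit was not always enough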
Arr AP2 block: blocks beta-arrestin peptide binding to AP2 adaptin; FITC-arrestin peptide / GST-AP2 beads, flow cytometry; AP2 beta2 appendage carries R879A mutation; 0.31% of 340,000 active; inhibition, % at 10 µM;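 active = inhibition above a set limit, near 3 SD of compounds lacking own fluorescence, cut at about 54% in these data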;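 also: plate controls were DMSO wells for no effect and 5 µM unlabelled arrestin peptide for full effect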
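Material – AP2 appendage R879A on GSH beads · Buffer or medium – PBS with 0.05% Tween 20 and 0.1% BSA · Probe or stimulus – fluorescein-tagged arrestin peptide at 50 nM final · Incubation – compound with beads 12 min RT, then probe 1 h RT · Detection – high-throughput flow cytometry of beads, ex 488, em 535 nm · Evaluation – percent response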
CaV13 ICDI inh: Disruptors of the CACNA1D IQ motif to Ca2+-dependent inactivation inhibitor domain association, primary screening, Förster resonance energy transfer in intact living … | HEK cells, CFP/YFP FRET ICDI-IQ, plate reader, 10 min; percent FRET-ratio fall versus neutral wells | inhibition, % at 12.3 µM | 0.098% of 340,000 active;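 active = mean replicate inhibition of at least 30% and at least 1% of replicates passing that level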;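 also: 0% = median of the neutral control wells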
ADAM17 inh: ADAM17 inhibition, QFRET primary screen; P78536; recombinant ADAM17, EDANS/DABCYL FRET peptide cleavage; inhibition, % at 6.95 µM; 0.83% of 370,000 active;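 active = inhibition above the mean of compounds lying between control limits plus 3 SD, set per campaign, cut at about 8.5% in these data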;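 also: 0% = DMSO-only wells as the low control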
FAS-TE inh: FAS thioesterase (human) inhibition. P49327. recombinant FAS-TE, OMFH fluorogenic substrate, fluorescence endpoint. inhibition, % at 15 µM. 0.67% of 360,000 active. AID 602261;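 active = compounds whose normalised, plate-corrected inhibition of enzyme fluorescence in the single-dose primary screen is 50% or more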;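 also: 0% = DMSO with enzyme and 100% = substrate without enzyme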
ADAM10 inh: inhibitors of human ADAM10; inhibition, % at 7 µM; O14672; recombinant ADAM10, EDANS/DABCYL FRET peptide cleavage, 3 h; AID 720582; 0.62% of 370,000 active;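 active = inhibition above a per-campaign cutoff equal to the mean of compounds falling between control-based bounds plus 3 SD, cut at about 20% in these data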;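 also: 0% = DMSO wells while the 100% control is not disclosed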
Target sequence (O14672 214-748 limits assumed): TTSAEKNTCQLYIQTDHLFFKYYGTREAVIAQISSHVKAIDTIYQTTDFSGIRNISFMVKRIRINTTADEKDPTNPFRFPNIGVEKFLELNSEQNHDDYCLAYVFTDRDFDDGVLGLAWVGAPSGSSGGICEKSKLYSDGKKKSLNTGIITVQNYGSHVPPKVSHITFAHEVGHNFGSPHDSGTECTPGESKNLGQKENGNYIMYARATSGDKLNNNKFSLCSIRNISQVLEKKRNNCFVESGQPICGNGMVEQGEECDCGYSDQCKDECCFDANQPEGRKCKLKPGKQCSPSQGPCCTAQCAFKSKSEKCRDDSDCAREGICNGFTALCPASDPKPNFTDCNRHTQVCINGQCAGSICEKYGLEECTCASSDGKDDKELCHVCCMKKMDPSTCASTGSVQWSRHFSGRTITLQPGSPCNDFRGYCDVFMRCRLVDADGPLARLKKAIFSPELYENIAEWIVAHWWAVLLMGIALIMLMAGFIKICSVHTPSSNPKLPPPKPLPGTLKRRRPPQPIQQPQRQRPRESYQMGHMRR
The depositor's hits bear a star; nt = no result shown; + = active, no number.

SMILES | NRP1-CendR mod | Arr AP2 block | CaV13 ICDI inh | ADAM17 inh | FAS-TE inh | ADAM10 inh
CCn1c(=S)sc2c(=O)n(CC(=O)NCCCc3ccccc3)c(C)nc21 | 26* | 0 | -7 | -2 | 17 | 6
OC[C@@H]1CN(Cc2ccc3c(c2)OCO3)C[C@H](n2cnc3c(NC4CC4)ncnc32)O1 | 5 | nt | -10 | 1 | -8 | 1
COc1cc(C)cc(C(=O)O)c1C1=C(O)c2cccc(O)c2C(=O)C1=O | 28* | 8 | nt | 2 | -4 | -7
CC(NC(=S)NC(=O)c1cccs1)c1ccccc1 (stereo not given) | -7 | -3 | -7 | 1 | 14 | 7
O=C(CCCN1C(=O)/C(=C/c2ccccc2Cl)SC1=S)NNC(=O)c1ccc(Cl)cc1Cl | -8 | 14 | -8 | 2 | -1 | 21*
Cc1ccc(-n2sc3ccccc3c2=O)cc1S(=O)(=O)N1CCCCC1 | -30 | 90* | -5 | 4 | -7 | 13
CC1CCCN(S(=O)(=O)c2cc(C(=O)NCCc3ccc(S(N)(=O)=O)cc3)ccc2Cl)C1 (stereo not given) | -13 | 28 | -7 | 4 | 6 | -7
COc1ccc(N2CCN(C(=O)CCC(=O)N3CCOc4ccc(C)cc43)CC2)cc1 | 6 | 5 | 27 | 0 | 0 | -9
Cc1noc(C)c1NC(=O)N(C)C[C@H]1Oc2c(NC(=O)NC(C)C)cccc2C(=O)N([C@H](C)CO)C[C@@H]1C | 25* | 1 | -11 | -4 | -9 | 7
COc1ccc(C(C)(O)c2nc(/C=C/c3ccccc3)cs2)cc1 (stereo not given) | 16 | nt | -5 | 5 | 24 | 7
COc1ccc(F)cc1CSc1nnnn1-c1ccc(O)cc1 | 23* | 1 | -3 | 0 | -5 | -2
CN(CCO)c1cccc2c1S(=O)(=O)N(Cc1cn(Cc3cccc(C(F)(F)F)c3)nn1)Cc1ccccc1O2 | nt | nt | nt | 1 | nt | -9
Cc1ccccc1NC(=O)CCC(=O)OCC(=O)c1ccc(-c2ccccc2)cc1 | 27* | 14 | -4 | -5 | -2 | 5
CCCCNC(=S)N1CCn2cccc2C1c1ccccc1 (stereo not given) | 27* | -10 | 2 | -3 | 14 | 4
CCN1C[C@@H]2[C@@H]3C(=O)N(Cc4ccccc4)C(=O)[C@@H]3[C@](Cc3ccccc3)(C1=O)N2C(=O)c1ccc(C(C)(C)C)cc1 | 6 | 20 | -9 | -3 | 20 | -5
Cc1ccc(-c2nnn(CC(=O)N(c3cccc(F)c3)C(C(=O)NC(C)(C)C)c3ccco3)n2)o1 (stereo not given) | 44* | 28 | -6 | -2 | -2 | -4
CC(=O)Nc1ccc(NC(=O)CSc2n[nH]c(-c3cccs3)n2)cc1 | 0 | 2 | -4 | -3 | -14 | -4
COC(=O)[C@H](C(C)C)N(CCc1cn(CC2CCCCC2)nn1)S(=O)(=O)c1ccc(F)cc1Br | nt | nt | nt | 7 | nt | 15
c1ccc(C2CC(c3ccccc3)n3ncnc3N2)cc1 (stereo not given) | -5 | -17 | nt | -4 | -2 | -8
COc1ccc(C(CNC(=O)CCNS(=O)(=O)c2ccccc2C(F)(F)F)N2CCOCC2)cc1 (stereo not given) | -15 | 4 | -5 | -4 | -6 | -10
O=C(CSc1nnc(-c2ccc(O)cc2)n1Cc1ccco1)c1cccs1 | -9 | -3 | -4 | -1 | -2 | 3
Cc1ccc(C)c(OCCC(=O)OCC(=O)NC(=O)NC2CCCCC2)c1 | -11 | 15 | -5 | 1 | 18 | 10
CN(Cc1nc2ccccc2c(=O)[nH]1)C(=O)COc1ccccc1Cc1ccccc1 | 31* | 5 | -5 | -2 | 7 | -6
CCn1c(=O)c(C(=O)NCCNCCO)c(O)c2ccccc21 | 37* | 0 | -5 | -7 | -1 | -2
CCN1C[C@@H]2[C@@H]3C(=O)N(Cc4ccccc4)C(=O)[C@@H]3[C@](CC)(C1=O)N2C(=O)c1ccc(C(F)(F)F)cc1 | 30* | 0 | -11 | 9 | -10 | 4
SMILES | NRP1-CendR mod | Arr AP2 block | CaV13 ICDI inh | ADAM17 inh | FAS-TE inh | ADAM10 inh
COc1cccc(C(C)(O)c2nc(-c3cccc(NC(C)=O)c3)cs2)c1 (stereo not given) | 5 | nt | -4 | -2 | -3 | 3
C=CCN(CC=C)C(=O)C1CC(=O)N(c2ccc(Br)cc2)C1 (stereo not given) | 30* | -2 | -2 | 5 | -5 | 9
CCOC(=O)c1cc(-c2ccccc2)sc1NC(=O)CSc1nnc(N)s1 | -12 | -9 | 96* | 0 | 7 | 18
O=C1N(Cc2ccccc2)c2ccccc2C12CCCc1sc(CCc3ccccc3)nc12 (stereo not given) | nt | nt | nt | 0 | nt | 3
C=CCOC(=O)N1CCN(C(=O)c2ccc3nc(C)n(C4CCCC4)c3c2)CC1 | nt | nt | nt | 1 | nt | 1
COc1ccc2[nH]c(=O)c(C(c3nnnn3CC3CCCO3)N3CCCCC3)cc2c1 (stereo not given) | 26* | -14 | -5 | -23 | -4 | -77
NC(=O)CC[C@H](NC(=O)c1ccc(F)cc1)C(=O)N1CCN(Cc2ccc3c(c2)OCO3)CC1 | 21* | 0 | -5 | -3 | -1 | -7
CC(C=CC(O)=C1C(=O)CNC1=O)=C[C@@H](C)C1OC2(C)OC(C(=O)C3O[C@@]32C)C1C (stereo not given in full) | -9 | nt | -10 | 2 | -12 | 6
CC(=O)OCC(=O)C1(O)CCC2C3CC(C)C4=CC(=O)C=CC4(C)C3=CCC21C (stereo not given) | 19* | -20 | -5 | 1 | -4 | -11
CC(NC(=O)COc1ccccc1)C(=O)NCc1ccc(S(N)(=O)=O)cc1 (stereo not given) | -10 | 2 | -6 | -1 | -7 | -9
CCOc1ccc2[nH]c(O)c(NC(C)=O)c2c1 | 28* | 13 | nt | -19 | -11 | -36
Cc1ccc(N(CC(=O)N/N=C/c2ccc(OC3CSC3)cc2)S(=O)(=O)c2ccccc2)cc1 | -4 | -13 | -12 | -2 | 42 | 1
CC(C)(C)OC(=O)N[C@@H](Cc1ccccc1)c1nnc(S(=O)(=O)Cc2ccccc2)o1 | nt | nt | -6 | 1 | nt | 8
COc1cc(OC)cc(C(=O)Nc2ncc3c(n2)CC(C)CC3=O)c1 (stereo not given) | 35* | 5 | -5 | 5 | -14 | 5
CCOC(=O)c1c(-c2ccccc2)csc1NC(=O)CSc1nnnn1C | -12 | -1 | -6 | 1 | 24 | 4
COc1ccc(C(=O)C(C)OC(=O)CNC(=O)c2ccco2)cc1 (stereo not given) | -1 | 0 | -2 | 2 | -7 | -10
O=C1c2cc(Cl)ccc2OC2(CCNCC2)C12CC(c1ccc(Cl)cc1)=NO2 (stereo not given) | 25* | 20 | nt | nt | -28 | nt
CC(C)(C)c1ccc(CNc2ccc([N+](=O)[O-])cn2)cc1 | 32* | -1 | -9 | 4 | -96 | 10
